Results taken from PMC2720137 (Cancer cell, 2008).

What was measured:
[1] = test system: MCF10A cells expressing p110α-H1047R I800L; test: MCF10A EGF-independent growth; type: cell-based, human; conditions: media lacking EGF, Alamar Blue
Procedure, shortened: (§1)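 MCF10A cells were retrovirally transduced with pMIG p110α-H1047R mutants (IRES-GFP) after EcoR nucleofection, then FACS-sorted to >95% GFP+. Cells were seeded at 2 × 10^3 per 96-well in growth medium, and after 2 days switched to EGF-free medium with PI3K inhibitors (DMSO stocks 1:1000). Every 2 days: resazurin (120 µg/ml stock, 1:20) added for 2 h at 37°C plus 15 min RT, fluorescence read at ex 520/em 590 nm, and medium refreshed. Mean ± SEM.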

[2] = test system: phospho-Akt (Thr308, Ser473) in I800L MCF10A cells; test: Phospho-Akt western blot, I800L MCF10A cell line; type: cell-based, human; conditions: for resistance of phospho-Akt levels: 1 hour treatment, serial dilutions; for change in inhibitor sensitivity of phospho-308 Akt: seen in phospho-308 Akt but not phospho-473
[3] = test system: MCF10A cells expressing p110α-H1047R L814C; test: MCF10A EGF-independent growth; type: cell-based, human; conditions: media lacking EGF, Alamar Blue
Procedure, shortened: as §1

[4] = test system: MCF10A cells expressing p110α-H1047R I800M; test: MCF10A EGF-independent growth; type: cell-based, human; conditions: media lacking EGF, Alamar Blue
Procedure, shortened: as §1

[5] = test system: phospho-Akt (Thr308, Ser473) in L814C MCF10A cells; test: Phospho-Akt western blot, L814C MCF10A cell line; type: cell-based, human; conditions: 1 hour treatment, serial dilutions
[6] = test system: phospho-Akt (Thr308, Ser473) in I800M MCF10A cells; test: Phospho-Akt western blot, I800M MCF10A cell line; type: cell-based, human; conditions: 1 hour treatment, serial dilutions
[7] = target: Myc-tagged p110α-H1047R I800L (Homo sapiens, UniProt P42336, H1047R/I800L); test: In vitro PI3K assay, I800L mutant; type: biochemical; conditions: I800L vs p110α-H1047R, 10 μM ATP
Sequence of Myc-tagged p110α-H1047R I800L (P42336 whole entry I800L/H1047R): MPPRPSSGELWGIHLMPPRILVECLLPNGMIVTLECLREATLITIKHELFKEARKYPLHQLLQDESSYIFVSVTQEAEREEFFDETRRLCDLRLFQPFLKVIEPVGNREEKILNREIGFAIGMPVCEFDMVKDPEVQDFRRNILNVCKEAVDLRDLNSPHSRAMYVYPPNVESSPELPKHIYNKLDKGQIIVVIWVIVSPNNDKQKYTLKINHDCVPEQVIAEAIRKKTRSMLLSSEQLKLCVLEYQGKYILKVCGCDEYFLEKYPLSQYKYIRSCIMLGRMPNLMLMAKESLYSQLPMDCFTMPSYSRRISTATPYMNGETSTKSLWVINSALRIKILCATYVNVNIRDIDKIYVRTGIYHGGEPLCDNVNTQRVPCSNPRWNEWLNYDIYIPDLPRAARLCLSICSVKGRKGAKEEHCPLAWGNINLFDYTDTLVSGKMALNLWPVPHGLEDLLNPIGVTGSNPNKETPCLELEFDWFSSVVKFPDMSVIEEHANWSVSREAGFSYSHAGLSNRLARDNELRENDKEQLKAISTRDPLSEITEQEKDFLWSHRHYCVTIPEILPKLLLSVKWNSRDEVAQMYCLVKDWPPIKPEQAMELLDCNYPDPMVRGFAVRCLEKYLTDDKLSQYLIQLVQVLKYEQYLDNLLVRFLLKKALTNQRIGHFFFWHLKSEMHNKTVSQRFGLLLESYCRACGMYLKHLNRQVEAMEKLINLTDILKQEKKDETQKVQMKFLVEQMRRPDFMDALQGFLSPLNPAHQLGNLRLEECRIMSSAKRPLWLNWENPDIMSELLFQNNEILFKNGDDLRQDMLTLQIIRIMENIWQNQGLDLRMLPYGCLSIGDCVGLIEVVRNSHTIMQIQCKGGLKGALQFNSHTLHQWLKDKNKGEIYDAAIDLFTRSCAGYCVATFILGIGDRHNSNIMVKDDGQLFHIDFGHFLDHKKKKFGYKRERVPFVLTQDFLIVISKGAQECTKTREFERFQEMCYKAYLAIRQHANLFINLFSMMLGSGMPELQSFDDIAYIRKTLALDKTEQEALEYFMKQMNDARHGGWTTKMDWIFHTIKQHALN

p110α = conditions: ref Brunn et al., 1996; Vlahos et al., 1994; cited from earlier work
[8] = test system: S. cerevisiae overexpressing membrane-localized p110α; conditions: ref Rodriguez-Escudero et al., 2005; cited from earlier work
[9] = test system: YRP1-pURA3-2μ-GAL1-p110αH1047R-CAAX; test: Reverse halo assay; type: cell-based, S. cerevisiae; conditions: 10 μl of a 10 mM DMSO stock spotted on cellulose disc, SD −URA +Galactose
[10] = test system: wild-type AFS92 strain expressing p110α-CAAX; test: Rescue of PI3K-induced growth inhibition, yeast serial dilutions; type: cell-based, S. cerevisiae; conditions: 5 μM PI-103, galactose
[11] = test system: phospho-Akt in p110α-expressing MCF10A cell lines; type: cell-based, human; conditions: 30 μM PI-103, 1 hour, after 24 hours EGF starvation, all cell lines
Procedure, shortened: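 GFP-sorted MCF10A lines transduced with p110α mutants, at 40-70% confluence, were starved 24 h in MCF10A medium lacking EGF and insulin. They were then given normal growth medium and/or inhibitor (DMSO control) for 60 min. Cells were lysed in PI3K lysis buffer (50 mM Tris pH 7.4, 300 mM NaCl, 1% Triton X-100, phosphatase/protease inhibitors) and western blotted for phospho-Akt.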

[12] = test system: drug-permeablized YRP1 strain expressing p110α-CAAX; test: Rescue of PI3K-induced growth inhibition, yeast serial dilutions; type: cell-based, S. cerevisiae; conditions: 5 μM PI-103, galactose
[13] = test system: Myc-tagged p110α-H1047R I800M; type: biochemical, human; conditions: I800M vs p110α-H1047R, 10 μM ATP
[14] = test system: Myc-tagged p110α-H1047R L814C; type: biochemical, human; conditions: L814C vs p110α-H1047R, 10 μM ATP
[15] = test system: PI4KIIIβ with the mutation corresponding to Y836M; conditions: ref Balla et al., 2008; cited from earlier work

Compound | resistance of phospho-Akt levels [2] | sensitization of cell growth [3] | inhibitor resistance of EGF-independent growth [4] | sensitization of phospho-Akt levels [5] | resistance of phospho-Akt levels [6] | growth halo in reverse halo assay [9] | inhibitor resistance of EGF-independent growth [1] | decrease in inhibitor potency (mutant IC50 / WT IC50) [13] | decrease in inhibitor potency (mutant IC50 / WT IC50) [7] | further results
Cn1c(=O)n(-c2ccc(C(C)(C)C#N)cc2)c2c3cc(-c4cnc5ccccc5c4)ccc3ncc21 [BEZ-235] | Significant resistance is not observed | minimal or no sensitization | less dramatic | sensitization is seen | Significant resistance is not observed |  |  |  |  | inhibitor sensitization of EGF-independent growth [1]: sensitized; change in inhibitor sensitivity of phospho-308 Akt [2]: sensitization; change in inhibitor sensitivity in vitro [7]: sensitized
O=c1cc(N2CCOCC2)oc2c(-c3ccccc3)cccc12 [LY294002, 2-(4-morpholinyl)-8-phenyl-4H-1-benzopyran-4-one] |  |  |  |  |  | did not produce growth halos |  |  |  | potency as inhibitor of p110α and other PI3K family members (p110α): only a μM inhibitor; reversal of p110α-induced growth inhibition [8]: partially reversed
Oc1cccc(-c2nc(N3CCOCC3)c3oc4ncccc4c3n2)c1 [PI-103] | Significant resistance is not observed | minimal or no sensitization | less dramatic |  | Significant resistance is not observed |  | less dramatic | 5-10 fold | 5-10 fold | change in inhibitor sensitivity of phospho-308 Akt [2]: Slight resistance; rescue of PI3K-induced growth inhibition [10]: only partially rescues growth; block of phospho-Akt stimulation by EGF-containing media [11]: blocked; rescue of PI3K-induced growth inhibition [12]: completely rescues growth
Cc1ccc([N+](=O)[O-])cc1S(=O)(=O)N(C)/N=C/c1cnc2ccc(Br)cn12 [PIK-75] |  |  |  |  |  | produced only a thin ring of growth |  |  |  | 
COc1ccc2c(c1OC)N=C(NC(=O)c1cccnc1)N1CCN=C21 [PIK-90] | approximately 3 fold | strong sensitization | most pronounced | approximately 5 fold |  |  | most pronounced | 5-10 fold | 5-10 fold | drug sensitization (mutant IC50 / WT IC50) [14]: more than 10 fold
CC(=O)Nc1nc(C)c(-c2ccc(Cl)c(S(=O)(=O)NCCO)c2)s1 [PIK-93] | approximately 3 fold | strong sensitization | most pronounced | ~30 fold | approximately 10 fold |  | most pronounced | 5-10 fold | 5-10 fold | drug resistance of active mutant kinase [15]: resistant; drug sensitization (mutant IC50 / WT IC50) [14]: approximately 100 fold
COC[C@H]1OC(=O)c2coc3c2[C@@]1(C)C1=C(C3=O)[C@@H]2CCC(=O)[C@@]2(C)C[C@H]1OC(C)=O [wortmannin] |  |  |  |  |  | did not produce growth halos |  |  |  | drug resistance of active mutant kinase [15]: resistant
